Residue numbers refer to the chain shown, from its start.
Tests used:
[1] = biological target: T1, Muscarinic acetylcholine receptor M1 (Rattus norvegicus) (UniProt P08482); assay: Percentage inhibition of binding of [3H]quinuclidinyl benzilate to muscarinic acetylcholine receptor M1 in rat cerebral cortical membranes; assay type: cell membranes; design: concentration or dose not given beside the values; conditions: Membrane, concentration not given here
T1 sequence (whole entry): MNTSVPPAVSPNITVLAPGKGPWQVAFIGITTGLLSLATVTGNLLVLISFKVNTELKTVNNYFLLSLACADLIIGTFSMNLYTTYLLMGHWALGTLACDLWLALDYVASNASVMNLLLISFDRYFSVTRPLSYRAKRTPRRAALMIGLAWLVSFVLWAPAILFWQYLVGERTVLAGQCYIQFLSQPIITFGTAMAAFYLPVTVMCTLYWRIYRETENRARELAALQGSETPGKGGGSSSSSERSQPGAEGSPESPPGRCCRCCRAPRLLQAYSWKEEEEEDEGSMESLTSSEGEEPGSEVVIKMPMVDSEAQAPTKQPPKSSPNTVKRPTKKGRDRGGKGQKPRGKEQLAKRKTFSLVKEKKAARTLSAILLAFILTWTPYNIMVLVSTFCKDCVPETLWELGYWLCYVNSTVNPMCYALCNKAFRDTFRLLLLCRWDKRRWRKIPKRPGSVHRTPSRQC
In short: (§1)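 Rat cerebral cortex membranes were homogenised in 50 mM Tris-HCl pH 7.4 and diluted in HEPES binding buffer. They were incubated with 0.2 nM [3H]quinuclidinyl benzilate in 20 mM HEPES pH 7.4 with 10 mM MgCl2 and 100 mM NaCl for 30 min at 37 °C, in triplicate. Nonspecific binding used 1 µM atropine. Filtration was followed by scintillation counting.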

[2] = biological target: T2, Neuronal acetylcholine receptor; alpha4/beta2 (Rattus norvegicus) (UniProt P09483+P12390); assay: Inhibition of binding of [3H]nicotine to Nicotinic acetylcholine receptor alpha4-beta2 in rat cerebral cortical membranes at 100 uM concentration; assay type: cell membranes; conditions: Membrane
In short: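 [3H]nicotine (0.2 nM) binding to rat cortical membranes, with 200 µM diisopropyl fluorophosphate, 120 min at 0–4 °C, triplicate. Nonspecific binding with 1 µM nicotine. Percent inhibition at 100 µM test agent; mean ± SEM, n = 4.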

[3] = biological target: T2, Neuronal acetylcholine receptor; alpha4/beta2 (Rattus norvegicus); assay: (§2) The compound was evaluated for percentage inhibition of binding of [3H]- nicotine to Nicotinic acetylcholine receptor alpha4-beta2 in Rat Cerebral Cortical Membranes; assay type: protein-complex assay; design: concentration or dose not given beside the values; conditions: concentration not given here
In short: (§3)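 Rat cerebral cortex membranes with 0.2 nM [3H]nicotine in HEPES binding buffer pH 7.4 containing 200 µM diisopropyl fluorophosphate. Incubation was 120 min at 0–4 °C, in triplicate. Nonspecific binding used 1 µM nicotine. Samples were filtered through polyethylenimine-soaked GF/B filters and counted.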

[4] = biological target: T3, Muscarinic acetylcholine receptor M1 (Homo sapiens) (UniProt P11229); assay: Percentage inhibition of binding of [3H]quinuclidinyl benzilate to muscarinic receptors in membranes of CHO cells transfected with Muscarinic acetylcholine receptor M1; assay type: cell membranes; conditions: concentration not given here
T3 sequence (whole entry): T1 sequence (whole entry) with V5A, S254T, S309P, K320R, G337A, V413I
In short: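 Membranes from CHO cells expressing human M1–M4 receptors in 25 mM sodium phosphate pH 7.4 with 5 mM MgCl2, 30 min at 37 °C, triplicate. [3H]quinuclidinyl benzilate was 0.2 nM for M1 and M3 and 0.1 nM for M2 and M4. Nonspecific binding used 10 µM atropine for M1 and 1 µM for the others.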

[5] = biological target: T4, Muscarinic acetylcholine receptor M3 (Homo sapiens, UniProt P20309); assay: Percentage inhibition of binding of [3H]quinuclidinyl benzilate to muscarinic receptors in membranes of CHO cells transfected with Muscarinic acetylcholine receptor M3; assay type: cell membranes; conditions: concentration not given here
Target sequence in this assay (P20309 whole entry, looked up): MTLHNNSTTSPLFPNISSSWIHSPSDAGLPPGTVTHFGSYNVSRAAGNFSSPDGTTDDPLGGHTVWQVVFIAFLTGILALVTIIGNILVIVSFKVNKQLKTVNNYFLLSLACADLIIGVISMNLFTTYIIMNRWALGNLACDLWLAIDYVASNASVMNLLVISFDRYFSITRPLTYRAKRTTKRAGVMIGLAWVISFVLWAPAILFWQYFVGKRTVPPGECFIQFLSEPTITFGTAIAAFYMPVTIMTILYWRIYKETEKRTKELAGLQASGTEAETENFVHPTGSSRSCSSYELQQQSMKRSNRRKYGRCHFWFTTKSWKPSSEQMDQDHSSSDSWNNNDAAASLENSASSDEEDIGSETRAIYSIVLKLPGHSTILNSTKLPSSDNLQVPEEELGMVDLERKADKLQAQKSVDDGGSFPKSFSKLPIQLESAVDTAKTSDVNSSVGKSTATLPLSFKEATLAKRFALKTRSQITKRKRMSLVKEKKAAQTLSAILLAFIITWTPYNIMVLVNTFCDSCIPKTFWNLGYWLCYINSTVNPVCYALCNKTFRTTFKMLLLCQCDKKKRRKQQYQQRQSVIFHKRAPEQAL

[6] = biological target: T5, Muscarinic acetylcholine receptor M2 (Homo sapiens, UniProt P08172); assay: Inhibitory activity against [3H]quinuclidinyl Benzilate binding to Muscarinic acetylcholine receptor M2 in the absence of GTP
T5 sequence (P08172 whole entry): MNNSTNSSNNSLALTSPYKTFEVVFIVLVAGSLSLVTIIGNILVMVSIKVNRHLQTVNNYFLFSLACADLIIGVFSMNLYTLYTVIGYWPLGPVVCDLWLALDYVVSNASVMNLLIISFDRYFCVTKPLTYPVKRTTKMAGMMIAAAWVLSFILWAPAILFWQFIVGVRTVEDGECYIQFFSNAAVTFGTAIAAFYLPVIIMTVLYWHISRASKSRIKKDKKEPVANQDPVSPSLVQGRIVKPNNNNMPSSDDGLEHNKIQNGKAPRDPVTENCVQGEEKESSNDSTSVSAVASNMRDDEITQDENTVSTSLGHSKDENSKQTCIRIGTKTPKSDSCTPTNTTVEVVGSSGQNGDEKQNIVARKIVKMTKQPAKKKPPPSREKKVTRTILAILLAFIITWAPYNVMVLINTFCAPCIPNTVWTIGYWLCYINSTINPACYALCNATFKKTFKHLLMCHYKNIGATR
In short: (§4)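 Membranes from CHO cells expressing human M2 receptor. Competition against 0.1 nM [3H]quinuclidinyl benzilate in 25 mM sodium phosphate pH 7.4, 5 mM MgCl2, without or with 10 μM GTP; 30 min at 37 °C, triplicate. Nonspecific binding with 1 μM atropine. Filtration, scintillation counting.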

[7] = biological target: T5, Muscarinic acetylcholine receptor M2; assay: Inhibitory activity against [3H]quinuclidinyl Benzilate binding to Muscarinic acetylcholine receptor M2 in the presence of GTP; in short: as §4
[8] = biological target: T5, Muscarinic acetylcholine receptor M2; assay: Inhibition of binding of [3H]quinuclidinyl benzilate to muscarinic receptors in membranes of CHO cells transfected with Muscarinic acetylcholine receptor M2; assay type: cell membranes
[9] = biological target: T6, Muscarinic acetylcholine receptor M4 (Homo sapiens, UniProt P08173); assay: Inhibition of binding of [3H]quinuclidinyl benzilate to muscarinic receptors in membranes of CHO cells transfected with Muscarinic acetylcholine receptor M4; assay type: cell membranes
T6 sequence (P08173 whole entry): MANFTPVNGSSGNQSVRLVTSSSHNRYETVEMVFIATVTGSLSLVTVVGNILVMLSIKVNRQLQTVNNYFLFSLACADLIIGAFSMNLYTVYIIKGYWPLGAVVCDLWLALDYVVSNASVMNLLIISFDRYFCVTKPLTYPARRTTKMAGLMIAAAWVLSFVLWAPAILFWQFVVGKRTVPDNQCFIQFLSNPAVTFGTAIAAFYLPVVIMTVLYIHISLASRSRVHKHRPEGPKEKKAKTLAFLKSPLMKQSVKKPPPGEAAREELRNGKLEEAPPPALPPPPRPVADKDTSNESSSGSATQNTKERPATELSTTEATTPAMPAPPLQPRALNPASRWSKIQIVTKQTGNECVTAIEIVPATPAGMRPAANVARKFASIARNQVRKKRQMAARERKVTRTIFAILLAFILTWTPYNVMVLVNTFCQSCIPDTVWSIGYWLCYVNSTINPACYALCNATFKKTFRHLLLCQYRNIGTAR

[10] = biological target: Muscarinic acetylcholine receptor M2 (Homo sapiens) (UniProt P08172); assay: Inhibition of binding of [3H]quinuclidinyl benzilate to Muscarinic acetylcholine receptor M2 in membranes of transfected CHO cells
[11] = biological target: Muscarinic acetylcholine receptor M4 (Homo sapiens) (UniProt P08173); assay: Inhibition of binding of [3H]quinuclidinyl benzilate to Muscarinic acetylcholine receptor M4 in membranes of transfected CHO cells
[12] = biological target: Muscarinic acetylcholine receptor M4 (Homo sapiens) (UniProt P08173); assay: Inhibitory activity against [3H]-cyclic AMP accumulation in CHO transfected cells mediated by Muscarinic acetylcholine receptor M4
[13] = biological target: Muscarinic acetylcholine receptor M2 (Homo sapiens) (UniProt P08172); assay: Inhibition of binding of 0.1 nM [3H]quinuclidinyl benzilate to Muscarinic acetylcholine receptor M2 in membranes of transfected CHO cells in the absence of GTP
[14] = biological target: Muscarinic acetylcholine receptor M2 (Homo sapiens) (UniProt P08172); assay: Inhibition of binding of 0.1 nM [3H]quinuclidinyl benzilate to Muscarinic acetylcholine receptor M2 in membranes of transfected CHO cells in the presence of 10 uM GTP
[15] = biological target: Muscarinic acetylcholine receptor M1 (Homo sapiens) (UniProt P11229); assay: Inhibitory activity against stimulation of [3H]inositol monophosphate accumulation in [3H]inositol-labelled CHO transfected cells mediated by Muscarinic acetylcholine receptor M1
Target sequence in this assay (P11229 whole entry, looked up): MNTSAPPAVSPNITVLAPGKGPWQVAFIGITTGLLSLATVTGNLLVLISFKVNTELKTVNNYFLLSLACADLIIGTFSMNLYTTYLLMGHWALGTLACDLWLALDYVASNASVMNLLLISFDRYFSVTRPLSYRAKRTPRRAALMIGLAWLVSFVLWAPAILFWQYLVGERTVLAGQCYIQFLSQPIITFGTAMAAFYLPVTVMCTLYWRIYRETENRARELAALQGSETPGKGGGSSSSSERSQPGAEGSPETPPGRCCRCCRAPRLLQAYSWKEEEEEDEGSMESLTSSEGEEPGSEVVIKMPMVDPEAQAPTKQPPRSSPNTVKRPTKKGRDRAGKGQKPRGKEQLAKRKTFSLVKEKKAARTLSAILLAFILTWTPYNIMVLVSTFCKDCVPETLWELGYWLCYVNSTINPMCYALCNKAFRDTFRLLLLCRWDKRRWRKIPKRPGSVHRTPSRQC

[16] = biological target: T4, Muscarinic acetylcholine receptor M3; assay: Inhibitory activity against stimulation of [3H]inositol monophosphate accumulation in [3H]inositol-labelled CHO transfected cells mediated by Muscarinic acetylcholine receptor M3
Target sequence in this assay (P20309 whole entry, looked up): as the sequence (P20309 whole entry, looked up) above

[17] = biological target: T4, Muscarinic acetylcholine receptor M3; assay: Inhibition of binding of [3H]quinuclidinyl benzilate to human Muscarinic acetylcholine receptor M3 in membranes of transfected CHO cells at 100 uM concentration; conditions: Membrane
Target sequence in this assay (P20309 whole entry, looked up): as above

[18] = biological target: T3, Muscarinic acetylcholine receptor M1 (Homo sapiens); assay: Percentage inhibition of binding of [3H]quinuclidinyl benzilate to […] Muscarinic acetylcholine receptor M1 transfected in membranes of CHO cells; assay type: cell membranes; conditions: concentration not given here
[19] = biological target: T7, Muscarinic acetylcholine receptor M1 (Rattus norvegicus, UniProt P08482); assay: Inhibition of binding of [3H]quinuclidinyl benzilate to Muscarinic acetylcholine receptor M1 in rat cerebral cortical membranes at 100 uM concentration; assay type: cell membranes, Membrane
T7 sequence (P08482 whole entry): T1 sequence (whole entry)
In short: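 Rat cortical membranes with 0.2 nM [3H]quinuclidinyl benzilate in HEPES pH 7.4 with 10 mM MgCl2 and 100 mM NaCl, 30 min at 37 °C, triplicate. Atropine 1 µM defined nonspecific binding. Percent inhibition was read at 100 µM test agent; mean ± SEM, n = 4.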

[20] = biological target: T7, Muscarinic acetylcholine receptor M1; assay: The compound was evaluated for inhibition of binding of [3H]quinuclidinyl benzilate to Muscarinic acetylcholine receptor M1 in Rat Cerebral Cortical Membranes; in short: as §1
[21] = biological target: T4, Muscarinic acetylcholine receptor M3; assay: Inhibition of binding of [3H]quinuclidinyl benzilate to muscarinic receptors in membranes of CHO cells transfected with […] Muscarinic acetylcholine receptor M3; assay type: cell membranes; conditions: concentration not given here
Target sequence in this assay (P20309 whole entry, looked up): as above

[22] = biological target: T8, Neuronal acetylcholine receptor; alpha4/beta2 (Rattus norvegicus, UniProt P09483+P12390); assay: Inhibition of binding of [3H]nicotine to Nicotinic acetylcholine receptor alpha4-beta2 in rat cerebral cortical membranes; assay type: cell membranes, Membrane; in short: as §3
T8 sequence (P09483 whole entry): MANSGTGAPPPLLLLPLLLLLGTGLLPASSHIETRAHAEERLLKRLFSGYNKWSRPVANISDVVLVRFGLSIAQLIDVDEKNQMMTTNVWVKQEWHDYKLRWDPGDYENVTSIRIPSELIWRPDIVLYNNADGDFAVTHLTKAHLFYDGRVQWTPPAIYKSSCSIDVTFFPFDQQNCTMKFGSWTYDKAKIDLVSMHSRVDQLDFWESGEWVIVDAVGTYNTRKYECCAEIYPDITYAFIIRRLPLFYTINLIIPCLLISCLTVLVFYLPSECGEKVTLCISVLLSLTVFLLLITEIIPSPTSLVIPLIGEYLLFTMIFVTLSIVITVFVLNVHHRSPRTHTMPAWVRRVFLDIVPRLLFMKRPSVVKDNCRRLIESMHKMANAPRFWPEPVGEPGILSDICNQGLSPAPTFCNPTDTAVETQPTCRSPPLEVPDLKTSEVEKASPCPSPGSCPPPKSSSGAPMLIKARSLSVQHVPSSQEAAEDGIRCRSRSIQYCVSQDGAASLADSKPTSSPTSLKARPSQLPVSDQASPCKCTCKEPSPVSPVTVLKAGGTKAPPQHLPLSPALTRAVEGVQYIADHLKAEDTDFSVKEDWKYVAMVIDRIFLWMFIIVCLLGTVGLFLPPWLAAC
T8 sequence (P12390 whole entry): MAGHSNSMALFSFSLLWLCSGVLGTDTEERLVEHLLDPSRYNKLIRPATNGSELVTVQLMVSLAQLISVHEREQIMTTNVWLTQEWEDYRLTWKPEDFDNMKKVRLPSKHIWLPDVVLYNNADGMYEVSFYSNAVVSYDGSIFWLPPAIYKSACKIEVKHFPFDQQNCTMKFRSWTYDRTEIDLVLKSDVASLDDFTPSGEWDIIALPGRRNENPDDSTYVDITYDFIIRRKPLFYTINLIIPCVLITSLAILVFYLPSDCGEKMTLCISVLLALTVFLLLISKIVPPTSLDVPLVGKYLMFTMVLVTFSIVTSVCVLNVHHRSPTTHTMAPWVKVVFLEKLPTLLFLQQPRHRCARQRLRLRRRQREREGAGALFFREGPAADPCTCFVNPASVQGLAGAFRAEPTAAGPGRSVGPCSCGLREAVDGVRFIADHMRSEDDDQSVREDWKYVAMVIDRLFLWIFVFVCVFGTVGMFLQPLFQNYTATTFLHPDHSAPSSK

[23] = biological target: T8, Neuronal acetylcholine receptor; alpha4/beta2; assay: as §2; assay type: protein-complex assay; in short: as §3
[24] = biological target: T7, Muscarinic acetylcholine receptor M1; assay: Inhibition of binding of [3H]oxotremorine M to Muscarinic acetylcholine receptor M1 in rat cerebral cortical membranes; assay type: cell membranes, Membrane
In short: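 Agonist radioligand assay: rat cortical membranes with 2 nM [3H]oxotremorine M in 25 mM sodium phosphate pH 7.4 with 5 mM MgCl2, 2 h at 25 °C, in triplicate. Nonspecific binding used 5 µM atropine. Filtration followed by scintillation counting.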

[25] = biological target: T7, Muscarinic acetylcholine receptor M1; assay: Affinity versus [3H]oxotremorine M (agonist) binding to Muscarinic acetylcholine receptor M1 in Rat Cerebral Cortical Membranes, (Kd=[…])
[26] = biological target: T4, Muscarinic acetylcholine receptor M3; assay: Inhibition of binding of [3H]quinuclidinyl benzilate to muscarinic receptors in membranes of CHO cells transfected with Muscarinic acetylcholine receptor M3; assay type: cell membranes
Target sequence in this assay (P20309 whole entry): as the sequence (P20309 whole entry, looked up) above

[27] = biological target: Muscarinic acetylcholine receptor M1 (Homo sapiens) (UniProt P11229); assay: Inhibition of binding of [3H]quinuclidinyl benzilate to human Muscarinic acetylcholine receptor M1 in membranes of transfected CHO cells at 300 uM concentration; conditions: Membrane
Target sequence in this assay (P11229 whole entry, looked up): as the sequence (P11229 whole entry, looked up) above

Q: With `COC(=O)C1CC2NC1CCC21SCCS1` (stereo not drawn) as the molecule, how does the inhibition [1] read?
A: 3%

Q: And the inhibition [2]?
A: 36%

Q: What about the inhibition [3] of the same molecule?
A: 36%

Q: With `COC(=O)[C@H]1CC2NC1CC[C@H]2OC(C)=O` (stereo partly drawn) as the molecule, how does the inhibition [1] read?
A: 1%

Q: And the inhibition [2]?
A: 19%

Q: What about the inhibition [3] of the same molecule?
A: 19%

Q: What does the source list for `CC(=O)OC(C)C[N+](C)(C)C` (stereo not drawn) [METHACHOLINE]?
A: inhibition [4]: 8%; inhibition [5]: 34%; IC50 [6]: 380 nM; IC50 [7]: 5200 nM; Ki [8]: 59 nM; Ki [9]: 1600 nM; Ki [10]: 59 nM; Ki [11]: 1600 nM; IC50 [12]: 700 nM; IC50 [13]: 380 nM; IC50 [14]: 5200 nM; EC50 [15]: 400 nM; EC50 [16]: 120 nM

Q: For `COC(=O)C1C(O)CC2CCC1N2C` (stereo not drawn), which inhibition [4] is on record?
A: 13%

Q: And the inhibition [1]?
A: 27%

Q: And the inhibition [5]?
A: 19%

Q: And the inhibition [2]?
A: 11%

Q: And the inhibition [3]?
A: 11%

Q: And the inhibition [17]?
A: 28%

Q: For `COC(=O)C1=CCC2CCC1N2C` (stereo not drawn), which inhibition [18] is on record?
A: 26%

Q: And the Ki [19]?
A: 25000 nM

Q: What about the Ki [20] of the same molecule?
A: 25000 nM

Q: What about the inhibition [21] of the same molecule?
A: 28%

Q: And the inhibition [17]?
A: 28%

Q: `CC(=O)O[C@@H]1CCC2CCC1N2` (stereo partly drawn) was tested. Which Ki [22] did it give?
A: 24000 nM

Q: What about the Ki [23] of the same molecule?
A: 24000 nM

Q: Which inhibition [4] does the source give for `COC(=O)C1CC2CCCC1N2` (stereo not drawn) here?
A: 24%

Q: And the Ki [24]?
A: 260 nM

Q: And the Ki [25]?
A: 260 nM

Q: And the Ki [26]?
A: 18000 nM

Q: What about the Ki [8] of the same molecule?
A: 480 nM

Q: And the Ki [9]?
A: 7900 nM

Q: What about the Ki [22] of the same molecule?
A: 150 nM

Q: And the Ki [23]?
A: 150 nM

Q: And the Ki [10]?
A: 480 nM

Q: What about the Ki [11] of the same molecule?
A: 7900 nM

Q: What about the inhibition [27] of the same molecule?
A: 24%

Q: `COC(=O)[C@H]1CC2NC1CC[C@H]2O` (stereo partly drawn) was tested. Which Ki [22] did it give?
A: 64000 nM

Q: And the Ki [23]?
A: 64000 nM

Q: What does the source list for `COC(=O)C1CC2NC1CCC2=O` (stereo not drawn)?
A: inhibition [1]: 0%; inhibition [2]: 15%; inhibition [3]: 15%
